Active and inactive are the calls of the source. The calls are words filed in the database; no cut-off is given here.
What was measured:
[1] = Inhibition of CD40L, IFN-gamma and IL18 mixture-induced IL6 production in mouse DC-B cells after 18 to 24 hrs by fluorescence immunoassay; format: functional, cell-based
Method in brief: (§1)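 DC-B cells grown in GM-CSF (20 ng/mL) medium and passaged every 48 h. Cells were mixed with compound in low-serum assay medium (0.4% DMSO) and stimulated with murine CD40L 2 ng/mL, IL-18 40 ng/mL and IFN-gamma 20 ng/mL (final). Incubation was 18–24 h at 37 °C, 5% CO2. Supernatant IL-12p40 or IL-6 was measured by europium sandwich immunoassay (biotinylated detection antibody, Eu-streptavidin, 615 nm). Ten concentrations were tested, in triplicate, and results were expressed as percent of control versus concentration.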

[2] = Cytotoxicity against CD40L, IFN-gamma and IL18 mixture-stimulated mouse DC-B cells at <100 nM after 18 hrs by CellTiter-Glo assay; format: cell-based
Method in brief: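 Murine dendritic cell line DC-B treated with test compound, then stimulated as in the cytokine assay (mouse CD40L, IL-18, IFN-gamma) and incubated 18 h. CellTiter-Glo reagent added in volume equal to the culture. Plates shaken 2 min to lyse cells, then left 10 min without shaking. Luminescence read on a microplate reader.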

[3] = Inhibition of CD40L, IFN-gamma and IL18 mixture-induced IL12p40 production in mouse DC-B cells after 18 to 24 hrs by fluorescence immunoassay; format: functional, cell-based; method in brief: as §1
Mus musculus = species on record: Mus musculus; test: Inhibition of CD40L, IFN-gamma and IL18 mixture-induced IL12p40 production in mouse DC-B cells at 10 uM after 18 to 24 hrs by fluorescence immunoassay; format: functional, cell-based

SMILES: O=C(Nc1cc(C(F)(F)F)cc(C(F)(F)F)c1)c1ccccc1O
- IC50 [1]: 740 nM
- Activity [2]: Non-toxic
- IC50 [3]: 120 nM

SMILES: O=c1oc2cc(Cl)ccc2c(=O)n1-c1cc(C(F)(F)F)cc(C(F)(F)F)c1
- IC50 [1]: 350 nM
- Activity [2]: Non-toxic
- IC50 [3]: 280 nM

SMILES: O=C(Nc1cc(Cl)cc(Cl)c1)c1cc([N+](=O)[O-])ccc1O
- IC50 [1]: 170 nM
- Activity [2]: Non-toxic
- IC50 [3]: 410 nM

SMILES: CN(C(=O)c1ccccc1O)c1cc(Cl)cc(Cl)c1
- IC50 [1]: > 10000 nM
- Activity [2]: Non-toxic
- IC50 [3]: > 10000 nM

SMILES: O=C(Nc1cc(C(F)(F)F)ccc1Cl)c1ccccc1O
- IC50 [1]: 1800 nM
- Activity [2]: Non-toxic
- IC50 [3]: 200 nM

SMILES: O=C(O)CN(C(=O)c1ccccc1O)c1cc(Cl)cc(Cl)c1
- IC50 [1]: > 10000 nM
- Activity [2]: Non-toxic
- IC50 [3]: > 10000 nM

SMILES: O=C1c2cccc(O)c2C(=O)N1c1cc(Cl)cc(Cl)c1
- IC50 [1]: > 10000 nM
- Activity [2]: Non-toxic
- IC50 [3]: > 10000 nM

SMILES: O=C(Nc1ccccn1)c1ccccc1O
- IC50 [1]: > 10000 nM
- Activity [2]: Non-toxic
- IC50 [3]: > 10000 nM

SMILES: O=C(Nc1cc(Cl)c(Cl)cc1Cl)c1cc(Br)ccc1O
- IC50 [1]: 640 nM
- Activity [2]: Non-toxic
- IC50 [3]: 74 nM

SMILES: O=C(Nc1cc(Cl)cc(Cl)c1)c1ccc([N+](=O)[O-])cc1O
- IC50 [1]: 250 nM
- Activity [2]: Non-toxic
- IC50 [3]: 320 nM

SMILES: O=C(Nc1cc(Cl)c(Cl)cc1Cl)c1ccccc1O
- IC50 [1]: > 10000 nM
- Activity [2]: Non-toxic
- IC50 [3]: 45 nM

SMILES: Oc1ccc(Br)cc1CNc1cc(Cl)cc(Cl)c1
- IC50 [1]: 1700 nM
- Activity [2]: Non-toxic
- IC50 [3]: 2700 nM

SMILES: O=C(Nc1cc(Cl)cc(Cl)c1)c1ccccc1OCc1ccccc1
- IC50 [1]: > 10000 nM
- Activity [2]: Non-toxic
- Activity (Mus musculus): inactive
- IC50 [3]: > 10000 nM

SMILES: O=C(Nc1ccc(O)cc1)c1ccccc1O [OSALMID]
- IC50 [1]: > 10000 nM
- Activity [2]: Non-toxic
- IC50 [3]: > 10000 nM

SMILES: O=C(Nc1cc(Cl)cc(Cl)c1)c1cc(Br)ccc1O
- IC50 [1]: 300 nM
- Activity [2]: Non-toxic
- IC50 [3]: 13 nM

SMILES: O=C(Nc1ccc(Cl)c(Cl)c1)c1cc(Cl)ccc1O
- IC50 [1]: 130 nM
- Activity [2]: Non-toxic
- IC50 [3]: 130 nM

SMILES: Cc1cc(C)cc(NC(=O)c2ccccc2O)c1
- IC50 [1]: > 10000 nM
- Activity [2]: Non-toxic
- IC50 [3]: > 10000 nM

SMILES: O=C(Nc1cc(Cl)cc(Cl)c1)c1ccccc1NS(=O)(=O)c1ccc(Cl)c([N+](=O)[O-])c1
- IC50 [1]: 220 nM
- Activity [2]: Non-toxic
- IC50 [3]: 240 nM

SMILES: O=C(Nc1cccc(Cl)c1)c1ccccc1O
- IC50 [1]: > 10000 nM
- Activity [2]: Non-toxic
- IC50 [3]: 5100 nM

SMILES: O=C(Nc1cc(Cl)cc(Cl)c1)c1ccccc1O
- IC50 [1]: > 10000 nM
- Activity [2]: Non-toxic
- IC50 [3]: 13 nM
